RanGTP-Impb inh: disruptors of Ran-importin-beta complex formation – biochemical, FRET, CFP-Ran, YFP-importin-beta, homogeneous, primary screen. cell-free CFP-Ran/YFP-importin-beta FRET ratio. inhibition, % (no concentration beside the values). actives 1.1% (n = 300,000);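 active = more than half of the replicate wells show a fall in the fluorescence ratio signal beyond about 16%, limit read from the data, passing the limit was not always enough; inconclusive = exactly half of the replicate wells pass the set limit; inactive = fewer than half of replicates pass the limit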
Runt-CBFb FRET: inhibitors of human RUNX1 Runt domain binding to CBFb; Cerulean-Runt/Venus-CBFb FRET ratio 530/480, 1 h; inhibition, % at 20 µM; actives 0.46% (n = 220,000);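 active = inhibition over about 50% at 20 µM in the single-dose screen, limit read from the data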
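Measured by: fluorescence energy transfer, 422 nm excitation, 530/480 nm emission; Assay system: Cerulean-Runt domain; Medium: Tris pH 7.5 buffer with BSA; Measure: loss of energy transfer signal; Controls: 5 µM unlabeled CBFb as full-inhibition high control; Incubation: protein complex preformed 1 h, compound exposure 1 h, room temperature, dark.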
Hck-Nef inh: inhibitors of human Hck kinase activated by Nef | P08631 | Recombinant Hck-YEEI plus Nef, Z-Lyte FRET kinase assay | inhibition, % at 20 µM | actives 0.68% (n = 220,000) | AID 463187;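 active = Hck-Nef kinase inhibition above about 50%, limit read from the data; inactive = inhibition below that limit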
Target sequence (P08631 whole entry, looked up): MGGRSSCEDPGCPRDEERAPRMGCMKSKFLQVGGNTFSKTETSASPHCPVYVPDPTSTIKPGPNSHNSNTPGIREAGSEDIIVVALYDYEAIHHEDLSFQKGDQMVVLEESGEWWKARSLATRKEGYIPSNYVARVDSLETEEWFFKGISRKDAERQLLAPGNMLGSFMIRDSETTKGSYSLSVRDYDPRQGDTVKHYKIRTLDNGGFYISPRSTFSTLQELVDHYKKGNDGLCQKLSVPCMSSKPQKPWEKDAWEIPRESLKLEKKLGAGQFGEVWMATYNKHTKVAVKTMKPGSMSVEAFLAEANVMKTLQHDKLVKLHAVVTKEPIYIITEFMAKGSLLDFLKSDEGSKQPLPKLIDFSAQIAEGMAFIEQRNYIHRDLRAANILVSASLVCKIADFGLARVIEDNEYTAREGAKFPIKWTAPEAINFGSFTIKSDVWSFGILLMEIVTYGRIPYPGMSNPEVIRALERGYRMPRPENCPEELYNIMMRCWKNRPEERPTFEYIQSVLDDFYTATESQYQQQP
Runt-SMMHC FRET: inhibitors of human RUNX1 Runt domain binding to CBFb-SMMHC; Q01196+Q13951; Cerulean-Runt/Venus-CBFb-SMMHC FRET ratio 530/480, 1 h; inhibition, % at 20 µM; actives 0.74% (n = 220,000); AID 1434;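 active = mean inhibition across duplicate retests at 20 µM reaching about 50%, limit read from the data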;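 note: inhibitors lower the FRET ratio by blocking Runt binding to CBFb-SMMHC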
Large screens that a line does not name were inactive. A selection: hits, their analogues and other compounds. The true share with any hit is near 1.7%.

O=C(O)c1ccc(N/N=C/c2ccc(-c3cc(Cl)ccc3Cl)o2)cc1	RanGTP-Impb inh 83, Runt-CBFb FRET 70, Runt-SMMHC FRET 80
Cc1cc(C)c2c(=O)n(CC(=O)Nc3cccc(F)c3)sc2n1	Runt-SMMHC FRET 65
O=C(NNc1cc(N2CCOCC2)nc(N2CCOCC2)n1)c1ccc(Cl)c(Cl)c1	RanGTP-Impb inh 134
Nc1cccc2c1C(=O)N(C(=O)/C=C/c1cccc(Br)c1)C2=O	RanGTP-Impb inh 34, Runt-SMMHC FRET 84
COc1cc2c(c(OC)c1O)C(=O)CO2	none
CCCCN1C=C(C(=O)OC)C(c2ccccc2Cl)C(C(=O)OC)=C1	RanGTP-Impb inh 96.1, Runt-SMMHC FRET 92.5
O=C(NCCc1ccc(Cl)cc1)c1ccc2nc[nH]c2c1	none
O=c1cc(-c2ccccc2Cl)oc2c(NS(=O)(=O)c3ccccc3OC(F)(F)F)ccc(O)c12	none
COC(=O)C1CCN(c2cc(=O)n(C3CCCCC3)c(=O)[nH]2)CC1	RanGTP-Impb inh 63
O=C1/C(=C/c2cccs2)SC(=S)N1NS(=O)(=O)c1ccccc1	Hck-Nef inh 78
N#C[C@@H]1[C@@H]2C(=O)N(c3ccc4c(c3)OCCO4)C(=O)[C@@H]2C2c3ccccc3C=CN21 (some centres undefined)	RanGTP-Impb inh 19
CCCNC(=O)c1c(N)n(-c2cc(OC)cc(OC)c2)c2nc3ccccc3nc12	RanGTP-Impb inh 58, Runt-SMMHC FRET 109
COc1ccccc1NC(=O)c1ccc2c(O)c(S(=O)(=O)c3ccccc3)c(=O)[nH]c2c1	none (no result: Runt-CBFb FRET, Hck-Nef inh, Runt-SMMHC FRET)
CCC1CCCCN1C(=O)COC(=O)CN(C)S(=O)(=O)c1ccc(NC(C)=O)cc1 (centres undefined)	none (no result: Runt-CBFb FRET, Hck-Nef inh, Runt-SMMHC FRET)
COCCNC(=O)c1c(N)n(/N=C/c2cccs2)c2nc3ccccc3nc12	RanGTP-Impb inh 95, Runt-CBFb FRET 62
COc1ccccc1C(=O)NC(=S)NNC(=O)c1sc2ccccc2c1Cl	RanGTP-Impb inh 49
Cc1cccc(-c2cccc(NC(=O)C3CCCN(Cc4cccnc4)C3)c2)c1 (centres undefined)	none (no result: Runt-CBFb FRET, Hck-Nef inh, Runt-SMMHC FRET)
CCCC(=O)C1=C(c2ccccc2)C(C#N)(C#N)C(C#N)=C1N	none
CC1CCc2[nH]c3ccc(C(=O)NCCCOC(C)C)cc3c2C1 (centres undefined)	RanGTP-Impb inh 22
O=c1ccc2cc(O)c(O)cc2o1	RanGTP-Impb inh 81, Runt-SMMHC FRET 73
COc1ccc(CN2CC(C(N)=O)Oc3ccccc32)cc1F (centres undefined)	none (no result: Runt-CBFb FRET, Hck-Nef inh, Runt-SMMHC FRET)
CC(C)CC[n+]1ccn(-c2nc3ccccc3nc2[N-]S(=O)(=O)c2ccc(Cl)cc2)c1	RanGTP-Impb inh 30
O=C(C[N+]12CC[N+](CC(=O)c3ccc(F)cc3)(CC1)CC2)c1ccc(F)cc1	none (no result: Runt-CBFb FRET, Hck-Nef inh, Runt-SMMHC FRET)
COc1cccc(/C=N/NC(=O)COc2cccc3cccnc23)c1O	none
Cc1csc(NC(=O)c2cc(=O)[nH]c3ccc(S(=O)(=O)N4CCOCC4)cc23)n1	Runt-CBFb FRET 79.5, Runt-SMMHC FRET 118.2
COc1cc(C2NC(=O)NC(C)=C2C(=O)OCc2ccc(C)cc2)cc(OC)c1OC (centres undefined)	RanGTP-Impb inh 28.8 (no result: Runt-CBFb FRET, Hck-Nef inh, Runt-SMMHC FRET)
Clc1ccc(C2=CC(c3ccco3)n3ncnc3N2)cc1 (centres undefined)	none (no result: Runt-CBFb FRET)
COc1cccc(C=Nc2ccccc2C(=O)Nc2nccs2)c1OC	Runt-SMMHC FRET 52
Cc1ccc(/C=C/C(=O)OCC(=O)N2CC(=O)Nc3ccccc32)o1	none
COc1cccc(NC(=O)C2CCCO2)c1 (centres undefined)	none (no result: Runt-CBFb FRET, Hck-Nef inh, Runt-SMMHC FRET)
CCN1CCN(c2nc3ccccc3nc2C(C#N)S(=O)(=O)c2ccc(C)c(C)c2)CC1 (centres undefined)	RanGTP-Impb inh 75
CCCSc1nc(N)c2c3c(sc2n1)CN(C)CC3	none
N#Cc1c(NC(=O)c2ccccc2Cl)n(Cc2ccccc2)c2nc3ccccc3nc12	Runt-SMMHC FRET 111 (no result: RanGTP-Impb inh)
C=CCSC1=N/C(=C\c2cc(OCC)c(OC(C)=O)c([N+](=O)[O-])c2)C(=O)S1	Hck-Nef inh 84
Cc1ccc(CC(=O)NCC(c2ccco2)N(C)C)cc1C (centres undefined)	none
CCOC(=O)c1c(N)n(-c2ccc(N)cc2)c2nc3ccccc3nc12	none
